The text below walks through data of ChEMBL document CHEMBL1122383, “Potential tissue-imaging agents: 23-(trimethyl [117mSn]stannyl)-24-nor-5 alpha-cholan-3 beta-ol” (J Med Chem, 1983).

For data set [1], the species on record is Homo sapiens. The data set is described as follows: Adsorbed radiation dose value was calculated to human body. The data set is classed as functional, organism-based. The method, boiled down: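 Rat tissue distribution data were converted to percent kilogram dose per gram. The fraction of injected dose in each human organ was taken as (% kg dose/g × organ weight)/(kg body weight × 100). Cumulated activities came from these fractions and organ half-times. Sn-117m S values (rd/µCi-h) then gave the absorbed dose in rd/mCi.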

The subject of data set [2] is Rattus norvegicus. In words: Adrenal Uptake was determined on day1 after iv administration into rat. The format is functional, organism-based. The method, boiled down:
(§1)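 The tin-117m-labeled steroid was injected intravenously into female rats. Adrenal glands were taken at the stated day after injection, up to 21 days. Radioactivity was reported as percent of injected dose, given as the mean and range.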

For data set [3], the species on record is Homo sapiens. In words: Adsorbed radiation dose value was calculated to human liver. The data set is classed as functional. An outline of the steps: (§2)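 Human absorbed dose (rd/mCi) estimated from rat tissue distribution data re-expressed as percent kilogram dose per gram. Fraction of injected dose per human organ = (% kg dose/g × organ weight)/(kg body weight of man × 100). Cumulated activities were derived from these fractions and organ half-times, then combined with Sn-117m S values (rd/μCi-h).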

Data set [4] can be described thus: It is the ratio of adrenal to blood measured on day 3 after iv administration in rat. The format is functional, organism-based. The method, boiled down:
(§3)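 Female rats received an intravenous injection of the tin-117m-labeled steroid. Adrenal/blood and adrenal/liver ratios were calculated from percent dose per gram of tissue at the stated day after injection.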

For data set [5], the species on record is Homo sapiens. The data set is described as follows: Adsorbed radiation dose value was calculated to human lungs. The data set is classed as functional. An outline of the steps:
as §2

Data set [6] is described as follows: It is the ratio of adrenal to liver measured on day 7 after iv administration in rat. The format is functional, organism-based. The method, boiled down:
as §3

For data set [7], the species on record is Homo sapiens. In words: Adsorbed radiation dose value was calculated to human spleen. The data set is classed as functional. The method, boiled down:
as §2

The test system of data set [8] is Rattus norvegicus. In words: Adrenal Uptake was determined on day 14 after iv administration into rat. The data set is classed as functional, organism-based. An outline of the steps: as §1
For data set [9], the system named is Rattus norvegicus. The data set is described as follows: Adrenal Uptake was determined on day 21 after iv administration into rat. The format is functional, organism-based. The method, boiled down:
as §1

Data set [10] can be described thus: It is the ratio of adrenal to blood measured on day 14 after iv administration in rat. The format is functional, organism-based. An outline of the steps: as §3
The nature of data set [11]: It is the ratio of adrenal to blood measured on day 21 after iv administration in rat. The data set is classed as functional, organism-based. The method, boiled down:
as §3

The nature of data set [12]: It is the ratio of adrenal to liver measured on day1 after iv administration in rat. The format is functional, organism-based. The method, boiled down: as §3
Data set [13] in a line: It is the ratio of adrenal to liver measured on day 14 after iv administration in rat. The format is functional, organism-based. An outline of the steps: as §3
The species entered for data set [14] is Homo sapiens. In words: Adsorbed radiation dose value was calculated to human ovaries. The data set is classed as functional. The method, boiled down: as §2
Data set [15] deals with Rattus norvegicus. The data set is described as follows: Adrenal Uptake was determined on day 7 after iv administration into rat. The format is functional, organism-based. An outline of the steps:
as §1

Data set [16] in a line: It is the ratio of adrenal to liver measured on day 21 after iv administration in rat. The data set is classed as functional, organism-based. An outline of the steps: as §3
The nature of data set [17]: It is the ratio of adrenal to blood measured on day 7 after iv administration in rat. The format is functional, organism-based. An outline of the steps: as §3
Data set [18] is described as follows: It is the ratio of adrenal to liver measured on day 3 after iv administration in rat. The data set is classed as functional, organism-based. An outline of the steps: as §3
Data set [19] is described as follows: It is the ratio of adrenal to blood measured on day1 after iv administration in rat. The data set is classed as functional, organism-based. The method, boiled down: as §3
The species entered for data set [20] is Homo sapiens. In words: Adsorbed radiation dose value was calculated to human adrenal. The data set is classed as functional. The method, boiled down: as §2
The subject of data set [21] is Rattus norvegicus. The data set is described as follows: Adrenal Uptake was determined on day 3 after iv administration into rat. The data set is classed as functional, organism-based. The method, boiled down:
as §1

The subject of data set [22] is Rattus norvegicus. In words: Tested for distribution of radioactivity in female rat tissue at 7 day after intravenous administration in liver. The data set is classed as ADME, organism-based. The following applies: in vivo, 168 h. The method, boiled down:
(§4)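 Rat tissue distribution followed intravenous injection of the tin-117m-labeled steroid into female rats. Adrenals, blood, kidneys, liver and ovaries were counted at the stated day. Values are percent dose/gram, given as the mean and range for three female rats.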

For data set [23], the system named is Rattus norvegicus. The data set is described as follows: Tested for distribution of radioactivity in female rat tissue at 14d ay after intravenous administration in adrenal. The following applies: in vivo. The data set is classed as ADME, organism-based. An outline of the steps:
as §4

The test system of data set [24] is Rattus norvegicus. In words: Tested for distribution of radioactivity in female rat tissue at 21 day after intravenous administration in kidney. The data set is classed as ADME, organism-based. The following applies: in vivo, 504 h. The method, boiled down: as §4
Data set [25] has as its system Rattus norvegicus. In words: Tested for distribution of radioactivity in female rat tissue at 3 day after intravenous administration in adrenal. The format is ADME, organism-based. The following applies: in vivo, 72 h. The method, boiled down: as §4
Data set [26] deals with Rattus norvegicus. In words: Tested for distribution of radioactivity in female rat tissue at 14d ay after intravenous administration in blood. The data set is classed as ADME, organism-based. The following applies: in vivo. The method, boiled down: as §4
Data set [27] has as its system Rattus norvegicus. In words: Tested for distribution of radioactivity in female rat tissue at 3 day after intravenous administration in blood. The format is ADME, organism-based. The following applies: in vivo, 72 h. The method, boiled down:
as §4

The test system of data set [28] is Rattus norvegicus. In words: Tested for distribution of radioactivity in female rat tissue at 7 day after intravenous administration in blood. The format is ADME, organism-based. The following applies: in vivo, 168 h. The method, boiled down: as §4
Data set [29] deals with Rattus norvegicus. The data set is described as follows: Tested for distribution of radioactivity in female rat tissue at 3 day after intravenous administration in liver. The data set is classed as ADME, organism-based. The following applies: in vivo, 72 h. An outline of the steps:
as §4

In data set [30] the test system is Rattus norvegicus. The data set is described as follows: Tested for distribution of radioactivity in female rat tissue at 3 day after intravenous administration in ovaries. The format is ADME, organism-based. The following applies: in vivo, 72 h. An outline of the steps: as §4
Data set [31] deals with Rattus norvegicus. The data set is described as follows: Tested for distribution of radioactivity in female rat tissue at 14d ay after intravenous administration in ovaries. The format is ADME, organism-based. The following applies: in vivo. The method, boiled down: as §4
Data set [32] relates to Rattus norvegicus. The data set is described as follows: Tested for distribution of radioactivity in female rat tissue at 14d ay after intravenous administration in kidney. The format is ADME, organism-based. The following applies: in vivo. The method, boiled down:
as §4

The test system of data set [33] is Rattus norvegicus. In words: Tested for distribution of radioactivity in female rat tissue at 7 day after intravenous administration in adrenal. The following applies: in vivo, 168 h. The data set is classed as ADME, organism-based. An outline of the steps: as §4
For data set [34], the system named is Rattus norvegicus. The data set is described as follows: Tested for distribution of radioactivity in female rat tissue at 14d ay after intravenous administration in liver. The data set is classed as ADME, organism-based. The following applies: in vivo. The method, boiled down: as §4
Data set [35] relates to Rattus norvegicus. In words: Tested for distribution of radioactivity in female rat tissue at 21 day after intravenous administration in blood. The following applies: in vivo, 504 h. The data set is classed as ADME, organism-based. An outline of the steps: as §4
For data set [36], the system named is Rattus norvegicus. The data set is described as follows: Tested for distribution of radioactivity in female rat tissue at 3 day after intravenous administration in kidney. The data set is classed as ADME, organism-based. The following applies: in vivo, 72 h. An outline of the steps: as §4
For data set [37], the system named is Rattus norvegicus. In words: Tested for distribution of radioactivity in female rat tissue at 7 day after intravenous administration in ovaries. The format is ADME, organism-based. The following applies: in vivo, 168 h. An outline of the steps: as §4
The test system of data set [38] is Rattus norvegicus. The data set is described as follows: Tested for distribution of radioactivity in female rat tissue at 21 day after intravenous administration in adrenal. The format is ADME, organism-based. The following applies: in vivo, 504 h. An outline of the steps:
as §4

The subject of data set [39] is Rattus norvegicus. In words: Tested for distribution of radioactivity in female rat tissue at 21 day after intravenous administration in ovaries. The following applies: in vivo, 504 h. The data set is classed as ADME, organism-based. The method, boiled down: as §4
Data set [40] relates to Rattus norvegicus. The data set is described as follows: Tested for distribution of radioactivity in female rat tissue at 7 day after intravenous administration in kidney. The format is ADME, organism-based. The following applies: in vivo, 168 h. The method, boiled down: as §4
Data set [41] is filed under the species Homo sapiens. The data set is described as follows: Adsorbed radiation dose value was calculated to human total body. The format is functional. The method, boiled down:
as §2

With Stannanyl complex [listing 1 of 2 here], the Dose in the data set filed under Homo sapiens [1] was 0.77 rd mCi-1; in the data set listed under Homo sapiens [3], 5.3 rd mCi-1; in the data set listed under Homo sapiens [5], 4.1 rd mCi-1; in the data set listed under Homo sapiens [7] it was 7.7 rd mCi-1; in the data set filed under Homo sapiens [14] (Female gonad), 4.4 rd mCi-1; in the data set filed under Homo sapiens [20], 83 rd mCi-1. The Adrenal uptake amounted to 2.51 in the data set with Rattus norvegicus [2]; 0.34 in the data set with Rattus norvegicus [8]; 0.16 in the data set with Rattus norvegicus [9]; 1.1 in the data set with Rattus norvegicus [15]; 2.86 in the data set with Rattus norvegicus [21]. In addition, the Ratio in data set [4] was found to be 63.6; in data set [6], 44; in [10], 49.7; in data set [11] it was 23.3; in data set [12], 9.1; in data set [13] it was 37.3. The Ratio is 16.6 in data set [16], 102 in [17], 23.9 in data set [18] and 33.7 in data set [19].
Consider Stannanyl complex [listing 2 of 2 here], for which the Dose/g in the data set with Rattus norvegicus [22] was 0.44%; in the data set with Rattus norvegicus [23], 7.46%; with Rattus norvegicus [24], 0.26%; in the data set on Rattus norvegicus [25] it was 50.88%; in the data set on Rattus norvegicus [26], 0.15%; in the data set on Rattus norvegicus [27] it was 0.8%. For the same molecule, the Dose/g in the data set with Rattus norvegicus [28] turned out to be 0.19%; in the data set on Rattus norvegicus [29] it was 2.13%; in the data set with Rattus norvegicus [30], 10.99%; in the data set with Rattus norvegicus [31], 2.53%; in the data set on Rattus norvegicus [32] it was 0.38%; with Rattus norvegicus [33] it was 19.37%. Moreover, the Dose/g amounted to 0.2% in the data set with Rattus norvegicus [34]; 0.1% in the data set with Rattus norvegicus [35]; 0.79% in the data set with Rattus norvegicus [36]; 4.9% in the data set on Rattus norvegicus [37]; 2.33% in the data set with Rattus norvegicus [38]; 1.26% in the data set with Rattus norvegicus [39]. Further, the Dose/g with Rattus norvegicus [40] is given as 0.54%.
Turning to `CC(C)[Te]CCCC(C)C1CCC2C3CC=C4CC(O)CCC4(C)C3CCC12C` (configuration not stated), the Dose is 2 rd mCi-1 in the data set filed under Homo sapiens [3]; 1.9 rd mCi-1 in the data set listed under Homo sapiens [5]; 34 rd mCi-1 in the data set filed under Homo sapiens [7]; 1.4 rd mCi-1 in the data set filed under Homo sapiens [41]; 13 rd mCi-1 in the data set filed under Homo sapiens [14]; 210 rd mCi-1 in the data set listed under Homo sapiens [20].
In the case of `CC(C)[Te]CCC(C)C1CC[C@H]2[C@@H]3CC[C@H]4CC(O)CCC4(C)[C@H]3CCC12C` (some centres not stated), the Dose in the data set listed under Homo sapiens [3] is 1.6 rd mCi-1; in the data set listed under Homo sapiens [5] it was 1.3 rd mCi-1; in the data set listed under Homo sapiens [7], 1.4 rd mCi-1; in the data set filed under Homo sapiens [41], 0.8 rd mCi-1; in the data set listed under Homo sapiens [14] it was 8 rd mCi-1; in the data set filed under Homo sapiens [20], 98 rd mCi-1.
